Assay results: ChEMBL document CHEMBL1649283, “In vitro activities of piperaquine, lumefantrine, and dihydroartemisinin in Kenyan Plasmodium falciparum isolates and polymorphisms in pfcrt and pfmdr1” (Antimicrob Agents Chemother, 2009)

Columns and labels:
Type in all cases: functional, organism-based
Plasmodium falciparum [1] = assay: Antiplasmodial activity against multidrug-resistant Plasmodium falciparum […] after 18 hrs by [3H]hypoxanthine incorporation assay
Outline: (§1)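 Reference strains (multidrug-resistant V1S, drug-sensitive 3D7) in RPMI 1640 with 15% human serum. Threefold drug dilutions; 0.5% parasitemia, 1.5% hematocrit; 66 h at 37°C under 5% O2/5% CO2/90% N2, then [3H]hypoxanthine added for 18 h, freeze-thaw lysis, counting. IC50 by nonlinear regression of dose-response; four determinations per strain.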

Plasmodium falciparum [2] = assay: Antiplasmodial activity against multidrug-sensitive Plasmodium falciparum 3D7 after 18 hrs by [3H]hypoxanthine incorporation assay; outline: as §1
Plasmodium falciparum [3] = assay: Antiplasmodial activity against Plasmodium falciparum clinical isolate after 18 hrs by [3H]hypoxanthine incorporation assay
Outline: (§2)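 Kenyan field isolates, culture-adapted in long term (some cryopreserved first), grown in RPMI 1640 with 15% human serum, HEPES, bicarbonate, glutamine and pABA. Genotyped at pfcrt 76 and pfmdr1 86 from dried blood spots. Threefold dilutions; 0.5% parasitemia, 1.5% hematocrit; 66 h at 37°C in 5% O2/5% CO2/90% N2, then [3H]hypoxanthine for 18 h. IC50 by nonlinear regression; each isolate measured twice.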

Plasmodium falciparum [4] = assay: Antiplasmodial activity against Plasmodium falciparum harboring mutant pfcrt-76 gene after 18 hrs by [3H]hypoxanthine incorporation assay; outline: as §2
Plasmodium falciparum [5] = assay: Antiplasmodial activity against Plasmodium falciparum harboring wild type pfmdr-1-86 gene after 18 hrs by [3H]hypoxanthine incorporation assay; outline: as §2
Plasmodium falciparum [6] = assay: Antiplasmodial activity against Plasmodium falciparum harboring mutant pfmdr-1-86 gene after 18 hrs by [3H]hypoxanthine incorporation assay; outline: as §2
Plasmodium falciparum [7] = assay: Antiplasmodial activity against Plasmodium falciparum harboring wild type and mutant pfcrt-76 gene after 18 hrs by [3H]hypoxanthine incorporation assay; outline: as §2
Plasmodium falciparum [8] = assay: Antiplasmodial activity against Plasmodium falciparum harboring mutant pfcrt-76 and mutant pfmdr-1-86 gene after 18 hrs by [3H]hypoxanthine incorporation assay; outline: as §2
Plasmodium falciparum [9] = assay: Antiplasmodial activity against Plasmodium falciparum harboring mutant pfcrt-76 and wild type pfmdr-1-86 gene after 18 hrs by [3H]hypoxanthine incorporation assay; outline: as §2
Plasmodium falciparum [10] = assay: Antiplasmodial activity against Plasmodium falciparum harboring wild type and mutant pfmdr-1-86 gene after 18 hrs by [3H]hypoxanthine incorporation assay; outline: as §2
Plasmodium falciparum [11] = assay: Antiplasmodial activity against Plasmodium falciparum harboring wild type pfcrt-76 and mutant pfmdr-1-86 gene after 18 hrs by [3H]hypoxanthine incorporation assay; outline: as §2
Plasmodium falciparum [12] = assay: Antiplasmodial activity against Plasmodium falciparum harboring wild type pfcrt-76 and wild type pfmdr-1-86 gene after 18 hrs by [3H]hypoxanthine incorporation assay; outline: as §2
Plasmodium falciparum [13] = assay: Antiplasmodial activity against Plasmodium falciparum harboring wild type pfcrt-76 gene after 18 hrs by [3H]hypoxanthine incorporation assay; outline: as §2

Row | SMILES | IC50 (Plasmodium falciparum [1]) | IC50 (Plasmodium falciparum [2]) | IC50 (Plasmodium falciparum [3]) | IC50 (Plasmodium falciparum [4]) | IC50 (Plasmodium falciparum [5]) | IC50 (Plasmodium falciparum [6]) | IC50 (Plasmodium falciparum [7]) | IC50 (Plasmodium falciparum [8]) | IC50 (Plasmodium falciparum [9]) | IC50 (Plasmodium falciparum [10]) | IC50 (Plasmodium falciparum [11]) | IC50 (Plasmodium falciparum [12]) | IC50 (Plasmodium falciparum [13])
1 | C[C@H]1[C@@H](O)O[C@@H]2O[C@@]3(C)CC[C@H]4[C@H](C)CC[C@@H]1[C@@]24OO3 [ARTENIMOL] | 2 nM | 2 nM | 2 nM | < 25 nM | 3 nM | 2 nM | – | – | – | – | – | – | –
2 | CCN(CC)CCCC(C)Nc1ccnc2cc(Cl)ccc12 (configuration not stated) [CHLOROQUINE] | – | – | – | 57 nM | – | – | 21 nM | 72 nM | 54 nM | – | – | – | –
3 | CCCCN(CCCC)CC(O)c1cc(Cl)cc2c1-c1ccc(Cl)cc1/C2=C/c1ccc(Cl)cc1 (configuration not stated) [LUMEFANTRINE] | 24 nM | 96 nM | 50 nM | 43 nM | 124 nM | 43 nM | 67 nM | 31 nM | 99 nM | 57 nM | 63 nM | 173 nM | –
4 | Clc1ccc2c(N3CCN(CCCN4CCN(c5ccnc6cc(Cl)ccc56)CC4)CC3)ccnc2c1 [PIPERAQUINE] | 42 nM | 27 nM | 32 nM | 38 nM | – | – | – | – | – | – | – | – | 35 nM
